In ChEMBL document CHEMBL3792375, “Strategies for improving the solubility and metabolic stability of griseofulvin analogues” (Eur J Med Chem, 2016):
Values after ≈ are worked out from the molar mass of the structure shown.

Assays:
U2OS = assay: Cytotoxicity against human U2OS cells assessed as reduction in cell viability after 72 hrs by celltiter Glo assay; type: functional, cell-based
Method in brief: (§1)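 Antiproliferative IC50 was determined against viable cells using a luminescent ATP read-out.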

[1] = Half life in mouse liver microsomes by HPLC analysis in presence of NADPH; type: ADME
Method in brief: (§2)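 Male mouse or rat liver microsomes. Each run was done in triplicate, with a matching control that had no cofactor added. Samples were taken at set times, and the remaining non-degraded compound was quantified by analytical HPLC peak area. Half-life was calculated from linear plots.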

[2] = Half life in rat liver microsomes by HPLC analysis in presence of NADPH; type: ADME; method in brief: as §2
MDA-MB-231 = assay: Cytotoxicity against human MDA-MB-231 cells assessed as reduction in cell viability after 72 hrs by celltiter Glo assay; type: functional, cell-based; settings: MDA-MB-231, 72 h; method in brief: as §1
[3] = Thermodynamic solubility in PBS buffer at 1 mg after 12 hrs by HPLC analysis; type: physicochemical; settings: read-out: Therm_solubility
Method in brief: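 Solubility was measured in PBS, with the dissolved compound quantified by HPLC. The HPLC setup has a lower detection limit.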

Liver microsome = assay: Drug metabolism in rat liver microsomes assessed as position 4/6 CH3 cleavage by LC-MS analysis; type: ADME
Liver = assay: Drug metabolism in mouse liver microsomes assessed as position 4/6 CH3 cleavage by LC-MS analysis; type: ADME
[4] = Cytotoxicity against human SCC114 cells assessed as reduction in cell viability after 24 hrs by MTT assay; type: functional, cell-based; settings: SCC114, 24 h
HeLa = assay: Cytotoxicity against human HeLa cells assessed as reduction in cell viability after 24 hrs by MTT assay; type: functional, cell-based

`COc1cc(OC(F)F)c(Cl)c2c1C(=O)[C@@]1(O2)C(OCc2ccccc2)=CC(=O)C[C@H]1C` gave an IC50 (U2OS) of 5.56 µM, a half-life [1] of 31 min and a half-life [2] of 53 min. For the same molecule, the IC50 (MDA-MB-231) was 5.34 µM and the solubility thermodynamic at 12 h [3] was < 0.3 µg/mL.
For `[2H]C([2H])([2H])OC1=CC(=O)C[C@@H](C)[C@]12Oc1c(Cl)c(OC)cc(OC)c1C2=O`, the Drug metabolism (Liver microsome) was “metabolite_detected” and the Drug metabolism (Liver) was “metabolite_detected”.
For `COc1cc(OC)c2c(c1Cl)O[C@]1(C2=O)C(OCc2ccccc2)=C/C(=N\OCC(=O)O)C[C@H]1C`, the IC50 (U2OS) was 14.1 µM, the half-life [1] was 339 min and the half-life [2] was 449 min. For the same molecule, the IC50 (MDA-MB-231) was 10.1 µM and the solubility thermodynamic at 12 h [3] was > 1000 µg/mL.
Molecule `COc1cc(OC(F)F)c2c(c1Cl)O[C@]1(C2=O)C(OCc2ccccc2)=CC(=O)C[C@H]1C` has an IC50 (U2OS) of 14.3 µM, a half-life [1] of 11 min and a half-life [2] of 26 min. For the same molecule, the IC50 (MDA-MB-231) was 11.8 µM and the solubility thermodynamic at 12 h [3] was < 0.3 µg/mL.
`COc1cc(OC)c2c(c1Cl)O[C@]1(C2=O)C(OCc2ccccc2)=CC(=O)C[C@H]1C` gave an IC50 (U2OS) of 1.45 µM, a half-life [1] of 27 min and a half-life [2] of 60 min. It also gave an IC50 (MDA-MB-231) of 1.62 µM and a solubility thermodynamic at 12 h [3] of 0.3 µg/mL (≈ 0.7 µM).
With `COc1cc(OC)c2c(c1Cl)O[C@]1(C2=O)C(OCc2ccccc2)=C/C(=N\O)C[C@H]1C` the IC50 (U2OS) was 1.61 µM, the half-life [1] was 45 min and the half-life [2] was 57 min. For the same molecule, the IC50 (MDA-MB-231) was 1.29 µM and the solubility thermodynamic at 12 h [3] was 3 µg/mL (≈ 6.76 µM).
`COC1=CC(=O)C[C@@H](C)[C@]12Oc1c(Cl)c(OC)cc(OC)c1C2=O` [GRISEOFULVIN] gave an IC50 [4] of 35 µM, an IC50 (U2OS) of 22.4 µM and a half-life [1] of 37 min. It also gave an IC50 (HeLa) of 75 µM, a half-life [2] of 58 min and an IC50 (MDA-MB-231) of 25.3 µM. It also gave a solubility thermodynamic at 12 h [3] of 7.7 µg/mL (≈ 21.8 µM).
